Reference: ChEMBL document CHEMBL5674890, “Selective inhibition of CBP/p300 HAT by A-485 results in suppression of lipogenesis and hepatic gluconeogenesis” (Cell Death Dis, 2020)
Activity calls are given as the source filed them.

Tests used:
Mus musculus [1] = experiment: Inhibition of hepatic lipogenesis in C57BL/6 mouse supplemented with normal chow diet assessed as decrease in triglyceride level at 20 mg/kg/day, ip administered for 1 week measured by Oil red O staining method; format: functional, organism-based; conditions: time 1.0 weeks
Mus musculus [2] = experiment: Anti-obesity activity in C57BL/6 mouse supplemented with high fat diet assessed as decrease in hepatic G6Pc mRNA expression level at 20 mg/kg/day, ip administered for 1 week measured by RT-qPCR assay; format: functional, organism-based; conditions: time 1.0 weeks
Summary of the method: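 Hepatic G6Pc mRNA in male C57BL/6 mice fed HFD for 14 weeks, then ip 20 mg·kg−1·day−1 for 7 days. Liver RNA extracted with Trizol; SYBR Green RT-qPCR.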

Mus musculus [3] = experiment: Inhibition of lipogenesis in C57BL/6 mouse supplemented with high-fat diet assessed as decrease in weight of inguinal white adipose tissue (iWAT) at 20 mg/kg/day, ip administered for 1 week; format: functional, organism-based; conditions: time 1.0 weeks
Summary of the method: (§1)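 Male C57BL/6 mice were fed high-fat diet for 14 weeks from 5 weeks of age, then injected ip with 20 mg·kg−1·day−1 for 7 days or given vehicle. Epididymal and inguinal WAT were weighed, examined by H&E, and analysed. Transcripts were measured by Trizol/SYBR Green RT-qPCR; proteins by western blot. n = 5–9; mean ± SEM.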

Mus musculus [4] = experiment: Inhibition of lipogenesis in C57BL/6 mouse supplemented with normal chow diet assessed as decrease in FASN mRNA expression at 20 mg/kg/day, ip administered for 1 week measured by RT-qPCR assay; format: functional, organism-based; conditions: time 1.0 weeks
Summary of the method: (§2)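 Eight-week-old male C57BL/6 mice on normal chow were given 20 mg·kg−1·day−1 ip daily for 7 days or vehicle. Epididymal WAT was collected. Lipogenic, adipogenic and fatty-acid-oxidation transcripts were quantified by Trizol extraction and SYBR Green RT-qPCR. FAS, ACC, PPARγ and C/EBPα protein were assessed by western blot. n = 5–9; mean ± SEM.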

Hepatocyte [5] = experiment: Inhibition of glucogenesis in mouse primary hepatocytes stimulated with 100 uM 8-Br-cAMP assessed as effect on pTORC2 protein expression at 3 uM measured after 1 hr by western blot analysis; format: functional, cell-based
Summary of the method: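 Primary hepatocytes from C57BL/6 mice, isolated by two-step perfusion, were co-treated with 3 μM A-485 and 100 μM 8-Br-cAMP for 1 h. Phospho-CREB, phospho-AMPK and phospho-TORC2 were detected by western blot of cell lysates. Three independent experiments; mean ± SEM.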

Mus musculus [6] = experiment: Anti-obesity activity in C57BL/6 mouse supplemented with high fat diet assessed as effect on total lean mass at 20 mg/kg/day, ip administered for 1 week; format: functional, organism-based; conditions: time 1.0 weeks
Summary of the method: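 Male C57BL/6 mice fed high-fat diet for 14 weeks from 5 weeks of age, then ip 20 mg·kg−1·day−1 for 7 days. Body weight, EchoMRI lean/fat mass, and random or 16 h-fasted blood glucose recorded, as the line states.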

Mus musculus [7] = experiment: Inhibition of lipogenesis in C57BL/6 mouse supplemented with normal chow diet assessed as effect on UCP1 mRNA expression at 20 mg/kg/day, ip administered for 1 week measured by RT-qPCR assay; format: functional, organism-based; conditions: time 1.0 weeks; summary of the method: as §2
Hepatocyte [8] = experiment: Inhibition of lipogenesis in mouse primary hepatocytes assessed as increase in FGF21 mRNA expression at 3 uM in presence of 100 nM insulin and 5 to 25 mM glucose measured after 18 hrs by RT-qPCR assay; format: functional, cell-based
Summary of the method: (§3)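 Primary hepatocytes isolated from C57BL/6 mice by two-step perfusion. Cells incubated 18 h with 3 μM inhibitor, with 0 or 100 nM insulin and 5 or 25 mM glucose. Transcripts quantified by SYBR Green RT-qPCR after Trizol RNA extraction; proteins by western blot of lysates. Mean ± SEM.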

Hepatocyte [9] = experiment: Inhibition of lipogenesis in mouse primary hepatocytes assessed as decrease in ACC mRNA expression at 3 uM in presence of 100 nM insulin and 5 to 25 mM glucose measured after 18 hrs by RT-qPCR assay; format: functional, cell-based; summary of the method: as §3
Mus musculus [10] = experiment: Inhibition of lipogenesis in C57BL/6 mouse supplemented with high-fat diet assessed as decrease in weight of epididymal white adipose tissue (eWAT) at 20 mg/kg/day, ip administered for 1 week; format: functional, organism-based; conditions: time 1.0 weeks; summary of the method: as §1
Adipocyte [11] = experiment: Inhibition of lipogenesis in mouse adipocytes isolated stromal vascular cells assessed as decrease in FAS protein expression measured after 24 hrs by western blot analysis; format: functional, cell-based
Mus musculus [12] = species on record: Mus musculus; experiment: Inhibition of glucogenesis in mouse assessed as decrease in occupancy of G6Pc promoter with FOXO1 in liver measured by ChIP-qPCR analysis; format: functional, organism-based
Summary of the method: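 Livers from mice dosed ip at 20 mg·kg−1·day−1 for 7 days. Tissue crosslinked in 1% formaldehyde, lysed, sonicated to 200–1000 bp chromatin, immunoprecipitated with anti-FOXO1 or IgG. G6Pc promoter quantified by qPCR.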

Adipocyte [13] = experiment: Inhibition of lipogenesis in mouse adipocytes isolated stromal vascular cells assessed as decrease in FASN mRNA expression measured after 24 hrs by RT-qPCR assay; format: functional, cell-based
Summary of the method: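 Stromal vascular cells from inguinal WAT of C57BL/6 mice, grown in DMEM/F12 + 10% FBS at 37 °C, 10% CO2. At confluence, induced 48 h with 5 μg/ml insulin, 1 μM dexamethasone, 0.5 mM isobutylmethylxanthine, then 6 days in 5 μg/ml insulin; fully differentiated day 8. Mature adipocytes exposed to inhibitor 24 h. Total RNA by Trizol, SYBR Green RT-qPCR; protein by western blot.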

Mus musculus [14] = experiment: Anti-obesity activity in C57BL/6 mouse supplemented with high fat diet assessed as decrease in blood glucose level at 20 mg/kg/day, ip administered for 1 week measured by pyruvate tolerance test; format: functional, organism-based; conditions: time 1.0 weeks
Summary of the method: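 High-fat diet male C57BL/6 mice (14 weeks on HFD from 5 weeks of age) dosed ip at 20 mg·kg−1·day−1 for 7 days. 16 h fast, then pyruvate 2 g/kg body weight ip; blood glucose tracked.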

Mus musculus [15] = experiment: Inhibition of lipogenesis in C57BL/6 mouse supplemented with normal chow diet assessed as decrease in SCD1 mRNA expression at 20 mg/kg/day, ip administered for 1 week measured by RT-qPCR assay; format: functional, organism-based; conditions: time 1.0 weeks; summary of the method: as §2
Hepatocyte [16] = experiment: Inhibition of lipogenesis in mouse primary hepatocytes assessed as decrease in SCD1 mRNA expression at 3 uM in presence of 100 nM insulin and 5 to 25 mM glucose measured after 18 hrs by RT-qPCR assay; format: functional, cell-based; summary of the method: as §3
[17] = target: CREB-binding protein/Histone acetyltransferase p300 (Homo sapiens) (UniProt Q09472+Q92793); experiment: Inhibition of CBP/p300 in mouse primary hepatocytes stimulated with 100 uM 8-Br-cAMP assessed as decrease in FOXO1 abundance in nucleus at 3 uM; format: cell-based; conditions: Primary hepatocyte
Summary of the method: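 Primary mouse hepatocytes treated with 3 μM compound and 100 μM 8-Br-cAMP. Nuclear and cytoplasmic fractions separated with a commercial kit; FOXO1 detected by western blot.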

Hepatocyte [18] = experiment: Inhibition of lipogenesis in mouse primary hepatocytes assessed as increase in ACO mRNA expression at 3 uM in presence of 100 nM insulin and 5 to 25 mM glucose measured after 18 hrs by RT-qPCR assay; format: functional, cell-based; summary of the method: as §3
Hepatocyte [19] = experiment: Inhibition of glucogenesis in mouse primary hepatocytes stimulated with 100 uM 8-Br-cAMP assessed as effect on FOXO1 mRNA expression at 3 uM measured after 8 hrs by RT-qPCR assay; format: functional, cell-based
Summary of the method: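 Primary mouse hepatocytes treated with 3 μM compound and 100 μM 8-Br-cAMP for 8 h. Trizol RNA, SYBR Green RT-qPCR of the named transcript. Mean ± SEM, three independent experiments.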

CREB-binding protein/Histone acetyltransferase p300 (Homo sapiens), sequence (Q09472 whole entry, looked up): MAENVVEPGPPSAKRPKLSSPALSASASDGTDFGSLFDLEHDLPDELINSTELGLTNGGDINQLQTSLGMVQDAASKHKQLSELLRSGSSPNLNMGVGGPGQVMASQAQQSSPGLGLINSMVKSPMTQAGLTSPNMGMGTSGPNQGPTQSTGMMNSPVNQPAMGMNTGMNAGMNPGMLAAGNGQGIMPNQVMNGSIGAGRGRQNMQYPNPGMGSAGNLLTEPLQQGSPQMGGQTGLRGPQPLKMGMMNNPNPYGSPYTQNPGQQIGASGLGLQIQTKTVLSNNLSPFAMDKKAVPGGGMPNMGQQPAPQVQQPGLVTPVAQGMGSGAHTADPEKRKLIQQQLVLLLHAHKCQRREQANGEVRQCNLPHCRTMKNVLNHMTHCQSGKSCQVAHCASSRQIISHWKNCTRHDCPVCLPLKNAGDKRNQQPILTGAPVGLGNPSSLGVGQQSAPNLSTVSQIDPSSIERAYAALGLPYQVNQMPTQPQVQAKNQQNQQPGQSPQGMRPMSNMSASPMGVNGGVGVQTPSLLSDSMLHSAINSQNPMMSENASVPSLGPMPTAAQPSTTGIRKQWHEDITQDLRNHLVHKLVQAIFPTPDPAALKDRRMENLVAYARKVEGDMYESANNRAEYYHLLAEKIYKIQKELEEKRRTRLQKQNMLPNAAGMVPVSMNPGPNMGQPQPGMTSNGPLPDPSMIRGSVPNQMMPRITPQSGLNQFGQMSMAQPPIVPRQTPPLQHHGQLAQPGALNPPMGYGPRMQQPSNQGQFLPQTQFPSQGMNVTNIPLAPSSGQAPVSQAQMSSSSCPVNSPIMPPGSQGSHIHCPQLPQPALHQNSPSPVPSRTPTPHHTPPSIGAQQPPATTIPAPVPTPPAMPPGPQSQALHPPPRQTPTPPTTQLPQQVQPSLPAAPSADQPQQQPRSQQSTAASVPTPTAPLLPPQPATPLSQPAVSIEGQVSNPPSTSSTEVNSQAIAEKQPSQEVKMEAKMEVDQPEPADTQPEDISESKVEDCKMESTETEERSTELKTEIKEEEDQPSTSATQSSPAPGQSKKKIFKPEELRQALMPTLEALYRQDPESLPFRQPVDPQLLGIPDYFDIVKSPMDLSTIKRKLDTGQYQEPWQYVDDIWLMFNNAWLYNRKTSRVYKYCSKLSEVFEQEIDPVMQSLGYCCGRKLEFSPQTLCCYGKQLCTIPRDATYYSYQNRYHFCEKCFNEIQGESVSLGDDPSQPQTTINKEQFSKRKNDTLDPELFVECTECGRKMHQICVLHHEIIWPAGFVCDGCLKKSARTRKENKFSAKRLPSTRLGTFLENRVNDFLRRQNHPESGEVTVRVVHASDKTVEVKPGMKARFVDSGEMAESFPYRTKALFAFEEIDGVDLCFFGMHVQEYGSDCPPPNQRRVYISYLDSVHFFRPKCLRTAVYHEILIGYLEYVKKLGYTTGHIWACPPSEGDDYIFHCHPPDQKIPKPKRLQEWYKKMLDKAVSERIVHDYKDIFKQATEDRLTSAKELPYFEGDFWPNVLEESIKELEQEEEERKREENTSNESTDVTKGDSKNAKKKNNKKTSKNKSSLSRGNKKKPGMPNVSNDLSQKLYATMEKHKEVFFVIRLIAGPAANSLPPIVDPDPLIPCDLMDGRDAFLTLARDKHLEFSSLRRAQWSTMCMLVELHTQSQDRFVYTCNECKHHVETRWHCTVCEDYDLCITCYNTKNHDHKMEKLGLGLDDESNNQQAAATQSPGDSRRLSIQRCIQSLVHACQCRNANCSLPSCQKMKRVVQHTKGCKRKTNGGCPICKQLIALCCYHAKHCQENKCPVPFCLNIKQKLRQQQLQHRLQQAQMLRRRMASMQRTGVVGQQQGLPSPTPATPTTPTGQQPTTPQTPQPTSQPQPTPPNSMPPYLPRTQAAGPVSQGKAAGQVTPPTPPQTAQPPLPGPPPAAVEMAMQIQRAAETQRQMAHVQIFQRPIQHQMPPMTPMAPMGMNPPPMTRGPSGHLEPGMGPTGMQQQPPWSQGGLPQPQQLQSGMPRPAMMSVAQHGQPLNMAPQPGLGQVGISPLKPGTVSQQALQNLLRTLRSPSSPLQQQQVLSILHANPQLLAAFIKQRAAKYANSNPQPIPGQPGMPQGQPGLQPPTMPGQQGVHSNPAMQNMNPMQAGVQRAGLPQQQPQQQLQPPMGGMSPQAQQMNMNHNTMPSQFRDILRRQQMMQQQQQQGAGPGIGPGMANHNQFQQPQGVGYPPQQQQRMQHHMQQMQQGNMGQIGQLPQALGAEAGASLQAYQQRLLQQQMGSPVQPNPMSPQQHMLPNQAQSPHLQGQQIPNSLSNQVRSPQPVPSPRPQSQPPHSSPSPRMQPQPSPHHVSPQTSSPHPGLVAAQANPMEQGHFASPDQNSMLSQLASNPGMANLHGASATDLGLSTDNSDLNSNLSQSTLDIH
CREB-binding protein/Histone acetyltransferase p300 (Homo sapiens), sequence (Q92793 whole entry, looked up): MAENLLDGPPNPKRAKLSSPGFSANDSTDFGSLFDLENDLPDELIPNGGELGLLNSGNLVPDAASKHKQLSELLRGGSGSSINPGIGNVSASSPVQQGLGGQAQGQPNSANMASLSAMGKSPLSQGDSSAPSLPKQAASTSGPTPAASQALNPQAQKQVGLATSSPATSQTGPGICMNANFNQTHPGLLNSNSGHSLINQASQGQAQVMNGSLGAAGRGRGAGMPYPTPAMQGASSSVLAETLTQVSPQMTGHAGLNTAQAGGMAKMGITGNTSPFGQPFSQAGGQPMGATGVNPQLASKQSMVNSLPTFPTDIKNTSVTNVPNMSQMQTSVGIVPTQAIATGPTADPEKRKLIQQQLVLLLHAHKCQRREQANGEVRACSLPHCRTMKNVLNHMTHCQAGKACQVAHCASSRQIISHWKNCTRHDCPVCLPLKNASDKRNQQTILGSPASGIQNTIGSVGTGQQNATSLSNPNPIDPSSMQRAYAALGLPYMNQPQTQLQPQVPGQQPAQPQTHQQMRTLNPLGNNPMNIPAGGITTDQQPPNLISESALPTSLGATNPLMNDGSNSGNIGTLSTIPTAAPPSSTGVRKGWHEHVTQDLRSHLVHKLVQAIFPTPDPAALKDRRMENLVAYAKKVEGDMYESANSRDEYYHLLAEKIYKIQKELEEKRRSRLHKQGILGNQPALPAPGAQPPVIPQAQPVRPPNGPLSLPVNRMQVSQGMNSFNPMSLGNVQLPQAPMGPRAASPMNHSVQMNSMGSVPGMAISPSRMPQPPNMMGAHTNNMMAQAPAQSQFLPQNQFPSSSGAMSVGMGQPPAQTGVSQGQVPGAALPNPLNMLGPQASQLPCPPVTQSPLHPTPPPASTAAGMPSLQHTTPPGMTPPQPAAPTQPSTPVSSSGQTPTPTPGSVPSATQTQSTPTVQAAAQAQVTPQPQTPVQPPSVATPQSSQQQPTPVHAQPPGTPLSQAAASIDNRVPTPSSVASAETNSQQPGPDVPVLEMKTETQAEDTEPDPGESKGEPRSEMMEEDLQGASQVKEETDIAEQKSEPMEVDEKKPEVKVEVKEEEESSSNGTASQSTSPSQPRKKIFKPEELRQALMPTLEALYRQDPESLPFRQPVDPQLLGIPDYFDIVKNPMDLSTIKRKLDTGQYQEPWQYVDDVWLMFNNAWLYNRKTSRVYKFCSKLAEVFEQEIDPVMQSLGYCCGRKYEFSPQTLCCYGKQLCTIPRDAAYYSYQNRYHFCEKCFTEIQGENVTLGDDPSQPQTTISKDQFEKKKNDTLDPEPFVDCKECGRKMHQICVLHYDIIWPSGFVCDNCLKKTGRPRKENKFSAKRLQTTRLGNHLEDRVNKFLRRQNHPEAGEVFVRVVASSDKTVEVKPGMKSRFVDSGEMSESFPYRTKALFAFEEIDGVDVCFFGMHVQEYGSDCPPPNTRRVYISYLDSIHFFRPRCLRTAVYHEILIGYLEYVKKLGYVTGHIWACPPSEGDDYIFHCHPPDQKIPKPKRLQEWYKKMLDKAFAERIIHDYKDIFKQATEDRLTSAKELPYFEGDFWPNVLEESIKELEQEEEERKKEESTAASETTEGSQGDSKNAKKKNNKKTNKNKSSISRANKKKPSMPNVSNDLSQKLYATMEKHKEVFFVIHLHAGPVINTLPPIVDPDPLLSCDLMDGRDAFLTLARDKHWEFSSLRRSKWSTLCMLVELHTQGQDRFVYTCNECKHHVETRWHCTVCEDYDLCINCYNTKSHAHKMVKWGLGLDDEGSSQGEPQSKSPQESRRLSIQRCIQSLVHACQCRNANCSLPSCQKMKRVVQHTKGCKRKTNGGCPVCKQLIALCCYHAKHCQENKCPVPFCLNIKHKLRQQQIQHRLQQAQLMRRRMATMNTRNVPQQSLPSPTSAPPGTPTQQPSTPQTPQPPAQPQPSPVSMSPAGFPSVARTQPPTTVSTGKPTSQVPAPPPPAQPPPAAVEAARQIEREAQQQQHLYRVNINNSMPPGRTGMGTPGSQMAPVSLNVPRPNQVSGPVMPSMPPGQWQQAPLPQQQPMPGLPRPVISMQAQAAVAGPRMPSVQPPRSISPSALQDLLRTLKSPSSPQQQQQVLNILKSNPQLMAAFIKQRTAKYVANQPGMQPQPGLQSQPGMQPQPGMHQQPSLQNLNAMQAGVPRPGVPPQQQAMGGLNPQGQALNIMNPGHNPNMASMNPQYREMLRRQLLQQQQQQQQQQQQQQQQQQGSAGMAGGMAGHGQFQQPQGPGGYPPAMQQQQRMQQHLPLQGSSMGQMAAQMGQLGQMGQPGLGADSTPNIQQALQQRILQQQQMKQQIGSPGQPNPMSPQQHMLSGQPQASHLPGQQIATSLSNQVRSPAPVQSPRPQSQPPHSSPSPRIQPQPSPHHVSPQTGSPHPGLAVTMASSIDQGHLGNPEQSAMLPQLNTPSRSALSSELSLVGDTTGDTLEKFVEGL

CNC(=O)Nc1ccc2c(c1)CCS21OC(=O)N(CC(=O)N(Cc2ccc(F)cc2)[C@@H](C)C(F)(F)F)C1=O (some centres undefined)
active: inhibition (Mus musculus [1]) | Activity (Mus musculus [2]) | inhibition (Mus musculus [3]) | inhibition (Mus musculus [4]) | inhibition (Hepatocyte [8]) | inhibition (Hepatocyte [9]) | inhibition (Mus musculus [10]) | inhibition (Adipocyte [11]) | inhibition (Mus musculus [12]) | inhibition (Adipocyte [13]) | Activity (Mus musculus [14]) | inhibition (Mus musculus [15]) | inhibition (Hepatocyte [16]) | inhibition [17] | inhibition (Hepatocyte [18])
inactive: inhibition (Hepatocyte [5]) | Activity (Mus musculus [6]) | inhibition (Mus musculus [7]) | inhibition (Hepatocyte [19])
